Sampled rows, rich in hits. Any-hit rate of the full collection: about 0.6%.
GSK3B inh – inhibitors of human GSK3beta kinase | P49841 | activity score (negative = inhibition), % at 10 µM | GST-GSK3beta kinase, ADP-Glo luminescence, 60 min; hits give low values | 300,000 compounds, 0.038% hits | AID 2097;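 active means more than half of replicate wells score below -50%, meaning over 50% inhibition versus plate controls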;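 further: 0% = median DMSO wells and -100% = median GW8510 positive control wells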
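Assay system: GST-tagged human GSK3beta kinase, cell-free; Input: 1.6 ng GSK3beta; Medium: Tris/MgCl2 kinase buffer; Timing: 60 min enzyme reaction, room temperature; Signal: ADP-Glo luminescence quantifying ADP generated by kinase; Evaluation: score relative to plate controls; Benchmarks: DMSO neutral wells and GW8510 at 20 µM as positive.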
PolyA inh – blocks polyadenylation in yeast reporter cells. S. cerevisiae SKY197-pL101 polyadenylation reporter, beta-gal luminescence; efflux-impaired pdr1/pdr3 knockout yeast; score 100 = 6 SD above DMSO. activity score, % at 12 µM. 300,000 compounds, 0.02% hits;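 active means lowest replicate activity score at least 50, where 100 means six control SD above control mean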;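 further: yeast exposed to compound for 9 h at 30 °C; higher score means more reporter readthrough which indicates perturbed polyadenylation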
GSK3 alpha inh – human GSK-3 alpha kinase inhibition; ADP-Glo luminescence, 60 min; AID 2650; 320,000 compounds, 0.1% hits; inhibition, % at 10 µM; P49840;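 active means more than half of replicates show inhibition above 20%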;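 further: GST-tagged GSK-3 alpha with peptide substrate and 25 µM ATP; 0% = DMSO neutral wells and 100% = GW8510 positive control wells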
Efflux pump inh – inhibitors of Candida antifungal efflux pumps expressed in yeast | 330,000 compounds, 0.44% hits | AID 485275 | S. cerevisiae Candida pump triplex, Nile Red efflux | inhibition, % at 10 µM;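 active means plate passing quality check with inhibition over a set limit, or well fluorescence over plate mean plus 4 SD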;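 further: Nile Red retained in pooled yeast measured as flow cytometry median fluorescence; 0% = buffer negative control and 100% = Enniatin B positive control; higher means more Nile Red kept so more efflux inhibition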
STK33 kinase inh – inhibitors of human STK33 kinase. inhibition, % at 10 µM. 320,000 compounds, 0.073% hits. purified STK33, MBP phosphorylation, ADP-Glo luminescence;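 active means inhibition at or above 25%, using the most active replicate where run in duplicate; inactive means inhibition below 25%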
Target sequence (Q9BYT3 whole entry, looked up): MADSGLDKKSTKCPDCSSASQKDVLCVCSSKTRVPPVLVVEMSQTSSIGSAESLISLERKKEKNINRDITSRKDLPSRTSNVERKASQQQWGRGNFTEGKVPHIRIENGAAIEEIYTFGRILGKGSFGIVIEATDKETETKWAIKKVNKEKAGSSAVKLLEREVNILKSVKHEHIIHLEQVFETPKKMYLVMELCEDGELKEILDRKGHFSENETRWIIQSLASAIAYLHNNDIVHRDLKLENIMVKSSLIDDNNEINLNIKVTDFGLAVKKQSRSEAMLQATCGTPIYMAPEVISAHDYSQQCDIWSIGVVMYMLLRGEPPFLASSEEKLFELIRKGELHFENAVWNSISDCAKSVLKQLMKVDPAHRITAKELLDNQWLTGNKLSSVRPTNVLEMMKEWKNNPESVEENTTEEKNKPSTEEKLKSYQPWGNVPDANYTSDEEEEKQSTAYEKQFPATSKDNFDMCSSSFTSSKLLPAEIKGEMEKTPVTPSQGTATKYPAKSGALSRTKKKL
Yeast cmpd fluor – flagged as fluorescent in efflux inhibitor counter-screen; shares compounds with Efflux pump inh; S. cerevisiae AD/pABC3, compound fluorescence, flow cytometry; fluorescence ratio to DMSO, % at 10 µM; 1,700 compounds, 4% hits;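 active means fluorescence ratio to DMSO above its plate's cutoff, the plate mean ratio plus 5 SD, cut at about 210% in these data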;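 further: unstained yeast with no Nile Red so the signal is compound autofluorescence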
CaMdr1 efflux inh – Candida Mdr1 efflux pump inhibition | shares compounds with Efflux pump inh | S. cerevisiae AD/CaMDR1, Nile Red efflux, flow cytometry | 1,700 compounds, 1% hits | inhibition, % at 10 µM; in the data active means inhibition above about 26%;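 further: 0% = DMSO vehicle and 100% = reference inhibitor; higher means more Nile Red retained so more efflux inhibition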
CaCdr2 efflux inh – inhibitors of Candida albicans Cdr2 efflux pump. AID 588520. Nile Red retention ratio vs DMSO, % at 10 µM. S. cerevisiae AD/CaCDR2, Nile Red retention, flow cytometry. shares compounds with Efflux pump inh. 1,700 compounds, 4% hits; in the data active means Nile Red retention ratio vs DMSO above about 190%;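 further: higher ratio means more blocking of Cdr2 efflux of the dye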
Cdr1 pump inh – inhibitors of Candida albicans Cdr1 efflux pump | AID 588522 | inhibition, % at 10 µM | shares compounds with Efflux pump inh | 1,700 compounds, 1% hits | S. cerevisiae AD/CaCDR1, Nile Red efflux, flow cytometry;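 active means inhibition above the screen-wide mean plus twice its standard deviation, cut at about 32% in these data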
Starred values were filed as active, the others as inactive.

How did CCC1=NN2C(=N)/C(=C/c3c(C)nn(-c4ccccc4)c3Cl)C(=O)N=C2S1 do in these assays?
GSK3B inh: 5; PolyA inh: -32; GSK3 alpha inh: 6; Efflux pump inh: 23*; STK33 kinase inh: 3; Yeast cmpd fluor: 110; CaMdr1 efflux inh: 0; CaCdr2 efflux inh: 106; Cdr1 pump inh: 0

What do the screens show for `COc1cccc(C(=O)NC2CC(C)(C)Cc3c2cnn3-c2cccc(F)c2)c1OC` (stereo not drawn)?
GSK3B inh: 2; PolyA inh: 12; GSK3 alpha inh: 1; Efflux pump inh: 0; STK33 kinase inh: 0; Yeast cmpd fluor: 107; CaMdr1 efflux inh: 0; CaCdr2 efflux inh: 106; Cdr1 pump inh: 0

What do the screens show for `Cc1ccc(C(=O)N2CCC3(CC2)Oc2ccc(Cl)cc2C(=O)C32CC(c3ccc(Cl)cc3)=NO2)s1` (stereo not drawn)?
GSK3B inh: 3; PolyA inh: 7; GSK3 alpha inh: 0; Efflux pump inh: 0; STK33 kinase inh: 1; Yeast cmpd fluor: 98; CaMdr1 efflux inh: 0; CaCdr2 efflux inh: 112; Cdr1 pump inh: 0

What do the screens show for `COC(=O)c1cc(OC)nc2c1c(=O)n(C)c(=O)n2C`?
GSK3B inh: 0; PolyA inh: 7; GSK3 alpha inh: 0; Efflux pump inh: 9.6*; STK33 kinase inh: 0; Yeast cmpd fluor: 98; CaMdr1 efflux inh: 0; CaCdr2 efflux inh: 96; Cdr1 pump inh: 0

Results for NC(=O)c1cc([N+](=O)[O-])ccc1NCc1cccc([N+](=O)[O-])c1 ?
GSK3 alpha inh: 44; Efflux pump inh: 0; STK33 kinase inh: 0

How did O=C(NC(=S)Nc1ccc2[nH]c(=O)[nH]c2c1)c1ccccc1F do in these assays?
GSK3B inh: 3; PolyA inh: 0; GSK3 alpha inh: -1; Efflux pump inh: 0; STK33 kinase inh: 1; Yeast cmpd fluor: 105; CaMdr1 efflux inh: 0; CaCdr2 efflux inh: 93; Cdr1 pump inh: 0

Results for Cc1ccc2c(c1)[C@H]1[C@H](CO2)[C@H](c2ccccc2)[C@]2(C)C(=O)Nc3cc(F)c(F)cc3C(=O)N12 ?
GSK3 alpha inh: -1; Efflux pump inh: 0; STK33 kinase inh: -1; Yeast cmpd fluor: 101; CaMdr1 efflux inh: 0; CaCdr2 efflux inh: 98; Cdr1 pump inh: 0

Results for CC(C)N(C)CCOC(=O)c1ccccc1Br ?
GSK3B inh: 4; PolyA inh: -9; GSK3 alpha inh: 5; Efflux pump inh: 13*; STK33 kinase inh: 1; Yeast cmpd fluor: 131; CaMdr1 efflux inh: 2; CaCdr2 efflux inh: 163; Cdr1 pump inh: 2

Results for O=C(NC1CCCC1)C(c1ccncc1)N(C(=O)Cc1cccs1)c1cccc(F)c1 (stereo not drawn) ?
GSK3B inh: 1; PolyA inh: 16; GSK3 alpha inh: -2; Efflux pump inh: 0; STK33 kinase inh: -2

Results for N#C/C(=C/c1ccc(CNC(=O)C(=O)Nc2cc(Cl)cc(Cl)c2)o1)C(=O)NCc1cccnc1 ?
GSK3B inh: 1; PolyA inh: -14; GSK3 alpha inh: 0; Efflux pump inh: 8.2*; STK33 kinase inh: -2; Yeast cmpd fluor: 105; CaMdr1 efflux inh: 0; CaCdr2 efflux inh: 110; Cdr1 pump inh: 0

What do the screens show for `Clc1nccnc1-c1ccccc1`?
GSK3B inh: 2; PolyA inh: 5; GSK3 alpha inh: 0; Efflux pump inh: 0; STK33 kinase inh: 1

Results for Cc1cccc(CS(=O)(=O)Cc2ccc(C(=O)NCc3ccco3)o2)c1 ?
GSK3B inh: 3; PolyA inh: 5; GSK3 alpha inh: -3; Efflux pump inh: 13*; STK33 kinase inh: 0; Yeast cmpd fluor: 109; CaMdr1 efflux inh: 0; CaCdr2 efflux inh: 101; Cdr1 pump inh: 0

Results for CC(C)CNC(=S)N(Cc1ccco1)Cc1cc2cc3c(cc2[nH]c1=O)OCCO3 ?
GSK3B inh: 3; PolyA inh: 3; GSK3 alpha inh: 3; Efflux pump inh: 0; STK33 kinase inh: 3

Results for O=C(Nc1ccccc1-c1nnc(SCc2ccc(Cl)cc2)o1)c1ccccc1 ?
GSK3B inh: 1; PolyA inh: 11; Efflux pump inh: 0.5*; STK33 kinase inh: 0; Yeast cmpd fluor: 100; CaMdr1 efflux inh: 0; CaCdr2 efflux inh: 118; Cdr1 pump inh: 0
